Assay results as given in publication PMC6087492 (Bioorganic & medicinal chemistry, 2018).

Assays:
WI-38 IR-SCs = test: Apoptosis assay, Annexin V / propidium iodide flow cytometry; assay type: cell-based, Human; conditions: QVD 10 µM with 49 1 µM, 48 h and 72 h
OXR1 = target: T1, OXR1 (Homo sapiens, UniProt Q8N573); test: OXR1 degradation assay using western blot; assay type: cell-based; conditions: 5 µM, 24 h, WI-38 IR-SCs and NCs
T1 sequence (Q8N573 1-874): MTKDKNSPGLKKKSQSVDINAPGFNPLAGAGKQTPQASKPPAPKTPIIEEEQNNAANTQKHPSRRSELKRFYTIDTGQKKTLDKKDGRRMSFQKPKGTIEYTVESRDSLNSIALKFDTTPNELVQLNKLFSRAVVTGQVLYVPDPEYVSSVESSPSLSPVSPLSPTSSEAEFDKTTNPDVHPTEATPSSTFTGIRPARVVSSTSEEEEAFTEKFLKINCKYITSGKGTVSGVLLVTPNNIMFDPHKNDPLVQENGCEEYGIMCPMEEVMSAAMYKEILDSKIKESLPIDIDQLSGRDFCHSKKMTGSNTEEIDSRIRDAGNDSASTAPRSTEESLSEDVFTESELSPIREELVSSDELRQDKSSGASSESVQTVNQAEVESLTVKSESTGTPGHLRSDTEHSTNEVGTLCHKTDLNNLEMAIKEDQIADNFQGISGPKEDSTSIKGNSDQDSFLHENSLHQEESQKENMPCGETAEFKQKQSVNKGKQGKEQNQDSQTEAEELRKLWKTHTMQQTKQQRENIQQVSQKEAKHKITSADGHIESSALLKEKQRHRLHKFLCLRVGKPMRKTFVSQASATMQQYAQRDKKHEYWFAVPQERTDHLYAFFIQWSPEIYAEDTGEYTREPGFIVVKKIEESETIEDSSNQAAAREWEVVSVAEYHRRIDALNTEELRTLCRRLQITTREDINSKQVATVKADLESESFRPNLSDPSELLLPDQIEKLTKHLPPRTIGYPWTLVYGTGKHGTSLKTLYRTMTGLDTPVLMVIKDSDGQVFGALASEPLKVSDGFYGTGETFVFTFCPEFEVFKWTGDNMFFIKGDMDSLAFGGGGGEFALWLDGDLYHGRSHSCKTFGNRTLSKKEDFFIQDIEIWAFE
Summary of the method: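 Low-passage (<25) WI-38 cells, plus senescent cells made by 15 Gy ¹³⁷Cs γ-irradiation (1.080 Gy/min). Both cultured at 37 °C, 5% CO2, then given 5 µM test compound or vehicle for 24 h. Lysed in RIPA with EDTA/EGTA and transferred to PVDF. Blocked with 5% nonfat milk/TBST. Probed overnight at 4 °C for OXR1 and β-actin, HRP secondaries, ECL/autoradiography. Quantified as mean ± SEM, n = 3.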

mice = conditions: cited from earlier work
[1] = tested on: ROS production in WI-38 IR-SCs; test: ROS assay with dihydrorhodamine 123, flow cytometry; assay type: cell-based, Human; conditions: […] treatment, DHR 123 30 min

CC(C)[C@H](NC(=O)c1ccc2ccccc2n1)C(=O)N[C@@H](CC(=O)O)C(=O)COc1c(F)cccc1F [QVD]
effect of pan-caspase inhibitor on 49-induced apoptosis and death (WI-38 IR-SCs): significantly reduced apoptosis and partially rescued SCs from 49-induced death

C=C1CCN(C(=O)/C=C/c2cc(OC)c(OC)c(OC)c2)C1=O [Compound 48, (E)-3-Methylene-1-(3-(3,4,5-trimethoxyphenyl)acryloyl)pyrrolidin-2-one]
OXR1 levels (western blot) (OXR1): selectively reduced the levels of OXR1 in SCs

C=C1CCCN(C(=O)/C=C/c2cc(OC)c(OC)c(OC)c2)C1=O [Compound 47, (E)-3-Methylene-1-(3-(3,4,5-trimethoxyphenyl)acryloyl)piperidin-2-one]
OXR1 levels (western blot) (OXR1): selectively reduced the levels of OXR1 in SCs

C=C1CCCCN(C(=O)/C=C/c2cc(OC)c(OC)c(OC)c2)C1=O [Compound 49, (E)-3-Methylene-1-(3-(3,4,5-trimethoxyphenyl)acryloyl)azepan-2-one]
OXR1 levels (western blot) (OXR1): selectively reduced the levels of OXR1 in SCs

COc1cc(/C=C/C(=O)N2CCC=CC2=O)cc(OC)c1OC [PL, piperlongumine]
maximum tolerated oral dose (mice; mice, oral): > 1000 mg/kg | effective therapeutic dose for cancer (mice; oral dosing): ≥ 2.4 mg/kg | OXR1 levels (western blot) (OXR1): abrogated the upregulation of OXR1 | ROS levels (DHR 123 fluorescence) [1]: moderate increase of the ROS levels
